Reference: ChEMBL document CHEMBL1157229, “Phaeofurans and sorbicillin analogues from a fungicolous Phaeoacremonium species (NRRL 32148)” (2006)
Calls of active or inactive are those of the source. The calls are words filed in the database; no cut-off is given here.

How the values were obtained:
Aspergillus flavus = experiment: Antifungal activity against Aspergillus flavus NRRL 6541 at 200 ug/disk after 48 hrs by standard disk diffusion assay; format: functional; conditions: for zone of inhibition at 200 µg/disc: NRRL 6541, 48 h, read-out: IZ
In short: (§1)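 Compounds applied at 200 µg per disk. Read-out was the zone diameter (mm) around the disk at 48 h. Zones were scored as clear, partial clearing, or reduced sporulation of the fungus.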

Fusarium verticillioides = experiment: Antifungal activity against Fusarium verticillioides NRRL 25457 at 200 ug/disk after 48 hrs by standard disk diffusion assay; format: functional, organism-based; in short: as §1
Staphylococcus aureus = experiment: […] activity against Staphylococcus aureus ATCC 29213 at 200 ug/disk after 48 hrs by standard disk diffusion assay; format: functional, organism-based
Escherichia coli = experiment: […] activity against Escherichia coli ATCC 25922 at 200 ug/disk after 48 hrs by standard disk diffusion assay; format: functional, organism-based
Candida albicans = experiment: Antifungal activity against Candida albicans ATCC 14053 at 200 ug/disk after 48 hrs by standard disk diffusion assay; format: functional, organism-based

SMILES	zone of inhibition at 200 µg/disc (Aspergillus flavus) [mm]	Activity (Aspergillus flavus)	Activity (Fusarium verticillioides)	Activity (Staphylococcus aureus)	Activity (Escherichia coli)	Activity (Candida albicans)
C/C=C/C=C/C(=O)c1cc(C=O)c(OC)cc1O	40	–	–	–	–	–
C/C=C/C=C/C(=O)c1cc(C)c(OC)cc1O	–	inactive	–	–	–	–
C/C=C/CCC(=O)c1cc(CO)c(OC)cc1O	18	–	–	–	–	–
O[C@@H]1c2cocc2[C@@H](O)[C@H]2O[C@H]21	–	inactive	inactive	inactive	inactive	inactive
CCCC(O)[C@H]1OCC2=C1[C@@H](O)[C@H]1O[C@H]1[C@@H]2O (stereo partly drawn)	–	inactive	inactive	inactive	inactive	inactive
